According to ChEMBL document CHEMBL1145619, “Conformation-activity relationship on novel 4-pyridylmethylthio derivatives with antiangiogenic activity” (Bioorg Med Chem Lett, 2008):

Key:
[1] = target: T1, Vascular endothelial growth factor receptor 2 (Homo sapiens, UniProt P35968); test: Inhibition of KDR at 10 uM by ELISA
Method in brief: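 KDR kinase activity measured with a commercial kinase assay development kit by ELISA. The read-out is the phosphorylation level of a biotinylated peptide containing Tyr in its sequence. The table gives IC50 values, and gives percent inhibition at 10 µM where the IC50 exceeded the range.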

HUVEC = test: Antiproliferative activity against VEGF-induced HUVEC cells; format: functional, cell-based; details: Homo sapiens
[2] = target: T1, Vascular endothelial growth factor receptor 2; test: Inhibition of KDR by ELISA
Method in brief: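 KDR kinase activity measured with a commercial kinase assay development kit by ELISA. The read-out is the phosphorylation level of a biotinylated peptide containing Tyr in its sequence.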

T1 sequence (P35968 whole entry): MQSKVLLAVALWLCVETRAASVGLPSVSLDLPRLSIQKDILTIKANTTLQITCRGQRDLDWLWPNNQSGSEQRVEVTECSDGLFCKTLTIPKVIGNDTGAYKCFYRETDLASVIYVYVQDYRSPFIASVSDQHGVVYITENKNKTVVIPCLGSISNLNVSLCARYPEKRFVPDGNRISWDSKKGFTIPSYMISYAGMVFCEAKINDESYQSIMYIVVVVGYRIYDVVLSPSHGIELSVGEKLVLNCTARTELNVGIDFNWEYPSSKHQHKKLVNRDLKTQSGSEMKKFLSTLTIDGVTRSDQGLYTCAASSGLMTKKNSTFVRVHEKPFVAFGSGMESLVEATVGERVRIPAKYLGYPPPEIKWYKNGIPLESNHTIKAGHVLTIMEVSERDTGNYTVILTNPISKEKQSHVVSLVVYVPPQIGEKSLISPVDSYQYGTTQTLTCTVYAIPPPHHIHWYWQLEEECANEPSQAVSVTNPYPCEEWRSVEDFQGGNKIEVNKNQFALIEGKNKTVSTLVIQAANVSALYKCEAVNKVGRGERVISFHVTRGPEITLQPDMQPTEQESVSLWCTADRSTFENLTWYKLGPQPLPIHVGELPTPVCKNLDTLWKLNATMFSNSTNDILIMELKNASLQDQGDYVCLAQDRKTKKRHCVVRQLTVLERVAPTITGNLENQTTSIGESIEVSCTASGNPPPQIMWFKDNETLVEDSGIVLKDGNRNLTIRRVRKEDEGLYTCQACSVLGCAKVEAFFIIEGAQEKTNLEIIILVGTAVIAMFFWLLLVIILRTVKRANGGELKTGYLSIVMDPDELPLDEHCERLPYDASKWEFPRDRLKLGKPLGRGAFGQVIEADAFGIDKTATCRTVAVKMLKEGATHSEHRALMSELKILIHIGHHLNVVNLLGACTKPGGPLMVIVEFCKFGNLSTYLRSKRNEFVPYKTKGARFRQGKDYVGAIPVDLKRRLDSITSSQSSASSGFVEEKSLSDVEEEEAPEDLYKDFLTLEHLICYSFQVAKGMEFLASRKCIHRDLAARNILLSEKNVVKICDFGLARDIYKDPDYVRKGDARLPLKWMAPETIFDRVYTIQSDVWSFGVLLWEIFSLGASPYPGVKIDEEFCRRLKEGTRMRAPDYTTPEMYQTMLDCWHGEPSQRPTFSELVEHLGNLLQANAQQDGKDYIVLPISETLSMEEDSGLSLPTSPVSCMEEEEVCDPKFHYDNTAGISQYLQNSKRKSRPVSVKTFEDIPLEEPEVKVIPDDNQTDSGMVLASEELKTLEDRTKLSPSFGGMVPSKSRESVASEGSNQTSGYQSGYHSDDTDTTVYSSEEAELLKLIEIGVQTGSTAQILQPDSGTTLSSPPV

Row | inhibition [1] | IC50 [2] | Compound | IC50 (HUVEC)
1 | 54% | > 1000 nM | O=C(Nc1ccc(Cl)cc1)c1ccccc1OCc1ccncc1 | > 2000 nM
2 | 0% | > 1000 nM | S=C(Nc1ccc(Cl)cc1)c1ccccc1OCc1ccncc1 | –
3 | – | 46 nM | O=C(Nc1ccc(Cl)cc1)c1ccccc1SCc1ccncc1 | –
4 | – | – | Clc1ccc(Nc2nnc(Cc3ccncc3)c3ccccc23)cc1 | 6 nM
5 | – | 26 nM | O=C(Nc1ccc(Cl)cc1)c1cccnc1SCc1ccncc1 | –
